Measurements reported in ChEMBL document CHEMBL1125298, “Hypocholesterolemic activity of synthetic and natural tocotrienols” (J Med Chem, 1992).
Converted amounts (≈) assume the structure as drawn. “And” between values parts separate entries of the source, which are not always exact repeats. Equal entries are not always repeated.

Legend:
Rattus norvegicus [1] = organism: Rattus norvegicus; assay: Compound is evaluated for the inhibition of cholesterol biosynthesis in isolated rat hepatocytes at the concentration 250 (ug/mL); type: functional, Hepatocyte
Gallus gallus [2] = organism: Gallus gallus; assay: Compound is evaluated for the effect on lipid metabolism in 6-week-old male chickens at a concentration of 20 ppm in the diet and measured for LDL cholesterol; type: functional
Summary of the method: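 Male chicks were raised 2 weeks on a corn-soybean control diet, then fed 4 weeks on control diet or the same diet with compound added. All birds were fasted 36 h and refed 48 h before sacrifice. Serum cholesterol is given as mg/100 mL.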

HepG2 [3] = assay: Compound evaluated for Percent inhibition of cholesterol synthesis from HMG-CoA Reductase in HepG2 cell; type: functional, Homo sapiens
Rattus norvegicus [4] = organism: Rattus norvegicus; assay: Compound is evaluated for the inhibition of cholesterol biosynthesis in isolated rat hepatocytes at the concentration 125 (ug/mL); type: functional, Hepatocyte
Gallus gallus [5] = organism: Gallus gallus; assay: picomoles of mevalonic acid synthesized per minute per mg of microsomal protein; type: functional, organism-based
Rattus norvegicus [6] = organism: Rattus norvegicus; assay: Inhibitory concentration required to inhibit cholesterol synthesis in isolated rat Hepatocytes; type: functional, Hepatocyte
Gallus gallus [7] = organism: Gallus gallus; assay: Compound is evaluated for the effect on lipid metabolism in 6-week-old male chickens at a concentration of 20 ppm in the diet and measured for HDL cholesterol; type: functional
HepG2 [8] = assay: Compound evaluated for Percent inhibition of cholesterol synthesis from [14C]acetate in HepG2 cell; type: functional, Homo sapiens
Rattus norvegicus [9] = organism: Rattus norvegicus; assay: Compound is evaluated for the inhibition of cholesterol biosynthesis in isolated rat hepatocytes at the concentration 500 (ug/mL); type: functional, Hepatocyte
Gallus gallus [10] = organism: Gallus gallus; assay: Compound is evaluated for the effect on lipid metabolism in 6-week-old male chickens at a concentration of 20 ppm in the diet and measured for total cholesterol; type: functional
HepG2 [11] = assay: Compound is evaluated for relative potency versus gamma-tocotrienol at 4 (h) time point in HepG2 cells; type: functional, Homo sapiens
Rattus norvegicus [12] = organism: Rattus norvegicus; assay: Compound is evaluated for the inhibition of cholesterol biosynthesis in rat hepatocytes at a concentration of 41 (micro g/mL); type: functional, Hepatocyte
HepG2 [13] = assay: Compound evaluated for percent inhibition of cholesterol synthesis from HMG-CoA Reductase in HepG2 cell; type: functional, Homo sapiens
HepG2 [14] = assay: Compound is evaluated for the inhibition of cholesterol synthesis in HepG2 cells for an incubation time of 2 (h); type: functional, cell-based; details: Homo sapiens
Summary of the method: (§1)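 HepG2 cells were grown in RPMI-1640 with 10% FBS. At about 70% confluence they were switched to 7% lipid-depleted serum for 16 h. Compound in DMSO (0.5% v/v final) was added for the stated time. A [2-14C]acetate pulse over the final 60 min measured incorporation into digitonin-precipitable sterols. IC50 came from linear regression of at least four concentrations, each in duplicate.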

HepG2 [15] = assay: Compound is evaluated for relative potency versus gamma-tocotrienol at 2 (h) time point in HepG2 cells; type: functional, Homo sapiens
Rattus norvegicus [16] = organism: Rattus norvegicus; assay: Compound is evaluated for the inhibition of cholesterol biosynthesis in rat hepatocytes at a concentration of 210 (micro g/mL); type: functional, Hepatocyte
HepG2 [17] = assay: Compound evaluated for percent inhibition of cholesterol synthesis from [14C]acetate in HepG2 cell; type: functional, Homo sapiens; set-up: concentration or dose not given beside the values
HepG2 [18] = assay: Compound is evaluated for the inhibition of cholesterol synthesis in HepG2 cells for an incubation time of 6 (h); type: functional, cell-based; details: Homo sapiens; summary of the method: as §1
HepG2 [19] = assay: Compound is evaluated for relative potency versus gamma-tocotrienol at 6 (h) time point in HepG2 cells; type: functional, Homo sapiens
HepG2 [20] = assay: Compound is evaluated for the inhibition of cholesterol synthesis in HepG2 cells for an incubation time of 4 (h); type: functional, cell-based; details: Homo sapiens; summary of the method: as §1
Rattus norvegicus [21] = organism: Rattus norvegicus; assay: Compound is evaluated for the inhibition of cholesterol biosynthesis in isolated rat hepatocytes at the concentration 500 ug/mL; type: functional, Hepatocyte
Rattus norvegicus [22] = organism: Rattus norvegicus; assay: Percent inhibition at 250 ug/mL of binary mixtures of compound and alpha-tocotrienol on cholesterol synthesis in rat hepatocytes; type: functional, Hepatocyte
Rattus norvegicus [23] = organism: Rattus norvegicus; assay: Inhibitory concentration required to inhibit cholesterol synthesis in isolated rat Hepatocytes; no inhibition; type: functional; details: hepatocyte
Rattus norvegicus [24] = organism: Rattus norvegicus; assay: Percent inhibition of cholesterol biosynthesis in rat hepatocytes at a concentration of 210 (micro g/mL); type: functional, Hepatocyte
Rattus norvegicus [25] = organism: Rattus norvegicus; assay: Percent inhibition at 250 ug/mL of binary mixtures of compound and delta-tocotrienol on cholesterol synthesis in rat hepatocytes; type: functional, Hepatocyte
Rattus norvegicus [26] = organism: Rattus norvegicus; assay: Percent inhibition at 250 ug/mL of binary mixtures of compound and gamma-tocotrienol on cholesterol synthesis in rat hepatocytes; type: functional, Hepatocyte
[27] = Rattus norvegicus, Hepatocyte, read-out: IC50

SMILES | Inhibition (Rattus norvegicus [1]) | LDL cholesterol (Gallus gallus [2]) [mg 100ml-1] | Inhibition (HepG2 [3]) [%] | Inhibition (Rattus norvegicus [4]) [%] | HMGR activity (Gallus gallus [5]) | IC50 (Rattus norvegicus [6]; [27]) [µg/mL] | IC50 (Rattus norvegicus [6]; hepatocyte) [µg/mL] | HDL cholesterol (Gallus gallus [7]) [mg 100ml-1] | Inhibition (HepG2 [8]) [%] | Total cholesterol (Gallus gallus [10]) [mg 100ml-1] | Inhibition (HepG2 [13]) [%] | Inhibition (HepG2 [17]) [%] | Inhibition (Rattus norvegicus [21]) | Inhibition (Rattus norvegicus [25]) [%] | Inhibition (Rattus norvegicus [26]) [%] | also measured
CC(C)=CCC/C(C)=C/CC/C(C)=C/CC[C@]1(C)CCc2cc(O)cc(C)c2O1 [DELTA-TOCOTRIENOL] | 49% and 33% | 41 | 65 | 26 | 550 | 260 (≈ 656 µM) | 340 (≈ 857 µM) | 99 | 77 | 141 | – | – | – | – | – | Inhibition (Rattus norvegicus [9]): 62% and 63%
CC(C)=CCC/C(C)=C/CC/C(C)=C/CCC1(C)CCc2c(C)c(O)c(C)c(C)c2O1 (racemic) | – | – | – | – | – | – | – | – | – | – | 19 | 21 | – | – | – | Relative potency (HepG2 [11]): 0.03; Inhibition (Rattus norvegicus [12]): 4%; IC50 (HepG2 [14]): 380 µM; Relative potency (HepG2 [15]): 0.016; Inhibition (Rattus norvegicus [16]): 17%; IC50 (HepG2 [18]): 110 µM; Relative potency (HepG2 [19]): 0.027; IC50 (HepG2 [20]): 94 µM
CC(C)=CCC/C(C)=C/CC/C(C)=C/CCC1(C)CCc2cc(O)ccc2O1 (racemic) | – | – | – | – | – | – | – | – | – | – | 56 | 63 | – | – | – | –
Cc1c(C)c2c(c(C)c1O)CC[C@@](C)(CCC[C@H](C)CCC[C@H](C)CCCC(C)C)O2 [ALPHA-TOCOPHEROL] | 0% | 72 | – | – | 1300 | – | – | 113 | – | 190 | – | – | 2% and 0% | 49 | 42 | Inhibition (Rattus norvegicus [22]): 3%; IC50 (Rattus norvegicus [23]): Not Active; Inhibition (Rattus norvegicus [24]): 0%
CC(C)=CCC/C(C)=C/CC/C(C)=C/CC[C@]1(C)CCc2c(C)c(O)c(C)c(C)c2O1 [ALPHA-TOCOTRIENOL] | 8% and 20% | 55 | 15 | 8 | 670 | > 1000 | 1300 (≈ 3060 µM) | 102 | 32 | 155 | – | – | 12% and 33% | 53 | 49 | –
CC(C)=CCC/C=C/CCC1(C)CCc2cc(O)c(C)c(C)c2O1 (stereo not drawn) | – | – | – | – | – | – | – | – | – | – | – | 38 | – | – | – | –
